High-throughput results (PubChem BioAssay)
MrgX1 allo act: positive allosteric modulators of MrgX1, primary screen, HEK293 cells, Fluo-4 calcium flux; Mas-related G-protein coupled receptor member X1 (Homo sapiens), Q96LB2; FDSS; hits give high values; B-score at 10 µM; 310,000 compounds, 0.63% hits;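 active means plate-corrected calcium response at least 3 library SD above typical, normal starting fluorescence, not activating the receptor alone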;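 further: compound read alongside a low EC10 to EC30 dose of BAM8-22 agonist; peak minus trough fluorescence over baseline measured at the second addition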
RGS4 block: RGS4 inhibitors, primary screen, cell-based, HEK293 M3R inducible RGS4, calcium flux; Regulator of G-protein signaling 4 (Homo sapiens), P49798; Fluo-4 calcium flux; hits give high values; triggered by carbachol at its EC20; B-score at 10 µM; 310,000 compounds, 0.45% hits;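 active means B-score, a plate-corrected calcium signal, over three deviations above library mean, with baseline fluorescence within five deviations of library mean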;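 further: RGS4 expression induced by doxycycline in cells with stable M3 receptor; B-score is computed from the integrated fluorescence ratio over baseline after carbachol; higher B-score means a larger calcium signal and so more RGS4 inhibition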
Target sequence (P49798 whole entry, looked up): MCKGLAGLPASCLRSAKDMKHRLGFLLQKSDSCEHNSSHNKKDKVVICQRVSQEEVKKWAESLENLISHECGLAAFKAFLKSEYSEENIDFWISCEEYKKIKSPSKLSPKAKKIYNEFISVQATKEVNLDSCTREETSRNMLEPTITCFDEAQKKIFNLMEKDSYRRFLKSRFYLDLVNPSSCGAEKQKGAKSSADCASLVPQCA
RGS4 pot: RGS4 potentiators or activators, primary screen, cell-based, HEK293 M3R inducible RGS4, calcium flux | B-score at 10 µM | 310,000 compounds, 0.92% hits | carbachol calcium flux Fluo4; hits give low values;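 active means B-score of the integrated calcium signal more than 4 SD below the library mean, with starting fluorescence not abnormally high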;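 further: negative B-score means reduced calcium response which marks RGS4 activation or potentiation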
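Detection: kinetic calcium fluorescence imaging with Fluo4-AM dye, 2 µM / Material: HEK293 cells with stable M3R and inducible RGS4 / Schedule: recording 10 s baseline at 1 Hz, 100 s post-agonist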
PHOSPHO1 block: PubChem AID 1565 | Phosphoethanolamine/phosphocholine phosphatase (Homo sapiens), Q8TCT1 | recombinant PHOSPHO1, absorbance phosphatase assay | inhibition, % at 13.3 µM | 290,000 compounds, 1.1% hits; in the data active means inhibition above about 60%
Target sequence (Q8TCT1 whole entry, looked up): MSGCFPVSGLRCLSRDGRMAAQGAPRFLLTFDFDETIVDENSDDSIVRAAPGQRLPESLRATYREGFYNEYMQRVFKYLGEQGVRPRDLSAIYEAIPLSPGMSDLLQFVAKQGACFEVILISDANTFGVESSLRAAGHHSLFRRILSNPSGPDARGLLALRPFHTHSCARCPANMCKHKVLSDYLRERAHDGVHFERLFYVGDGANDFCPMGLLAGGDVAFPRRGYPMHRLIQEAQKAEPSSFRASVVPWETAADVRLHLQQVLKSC
MrgX1 ag: agonists of human MrgX1 receptor, primary screen, HEK293 cells, Fluo-4 calcium flux. Mas-related G-protein coupled receptor member X1 (Homo sapiens), Q96LB2. Fluo-4 calcium fluorescence, agonist mode; hits give high values. B-score at 10 µM. 310,000 compounds, 0.44% hits. AID 588627, 2011;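 active means calcium response B-score plate-corrected fluorescence ratio at least 3 library SD, with starting fluorescence B-score inside 5 SD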
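Material: MrgX1-expressing HEK293 cells / Dosing: compound as first of three additions / Incubation: overnight seeding, then 1 h dark dye loading / Signal: Fluo-4 NW calcium fluorescence / Evaluation: B-scored fluorescence response ratio / Benchmarks: positive and negative control wells on each plate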
MrgX1 antagonist: antagonists of human MrgX1 receptor, primary screen, HEK293 cells, Fluo-4 calcium flux | Mas-related G-protein coupled receptor member X1 (Homo sapiens), Q96LB2 | BAM8-22 antagonism; hits give low values | B-score at 10 µM | 310,000 compounds, 1.3% hits | AID 588676, 2011;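 active means calcium-response B-score plate-corrected more than 3 library SD below zero, starting fluorescence within 5 deviations, no agonist response on first addition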;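 further: peak minus trough fluorescence over baseline after final BAM8-22 challenge near maximal dose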
RGS4 inh valid: enhanced carbachol calcium response, M3R/RGS4 cells, RGS4 inhibitor project, cell-based, validation screen, HEK293 M3R/RGS4, calcium flux; calcium response, % at 10 µM; 1,700 compounds, 65% hits; shares compounds with RGS4 block; carbachol calcium Fluo-4 fluorescence; carbachol added at its EC20; 0 = buffer wells, 100 = carbachol control;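 active means duplicate-averaged calcium response above the buffer-only control mean plus 5 SD of those controls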;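 further: integrated fluorescence ratio F max minus min over baseline F0; higher response in RGS4-induced cells means RGS4 inhibition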
M3R Ca ctr: carbachol calcium response in non-induced M3R cells, confirmation, counter-screen for RGS4 inhibitor project, cell-based, HEK293 M3R; shares compounds with RGS4 block; carbachol calcium Fluo-4; submaximal (EC20) carbachol stimulus; buffer wells 0%, carbachol control wells 100%; AID 493000, 2010; activity (percent), % at 10 µM; 1,900 compounds, 20% hits; call rule not given here;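 further: RGS4 induction absent so cells express M3R without RGS4; higher means more calcium signal and flags a non-specific hit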
M3R basal Ca ctr: second RGS4 inhibitor counter-screen in uninduced cells lacking carbachol. AID 493001. shares compounds with RGS4 block. HEK293 M3R/RGS4 non-induced, Fluo-4 calcium, no carbachol; normalised: buffer wells 0%, carbachol wells 100%. 1,900 compounds, 22% hits. calcium response (agonist-mode artifact), % at 10 µM;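 active means duplicate-averaged calcium rise in uninduced cells above buffer wells' mean plus 5 SD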
A number is an active result; n = inactive; x = not tested or not shown. An excerpt weighted towards active compounds, which were near 4.5% of everything screened.

SMILES	MrgX1 allo act	RGS4 block	RGS4 pot	PHOSPHO1 block	MrgX1 ag	MrgX1 antagonist	RGS4 inh valid	M3R Ca ctr	M3R basal Ca ctr
CS(=O)(=O)N1CCc2cc(C(=O)Nc3ccc(O)cc3)ccc21	n	n	n	n	n	n	x	x	x
S=C(NCc1ccccc1)Nc1cccc(Cl)c1	n	n	n	n	n	n	x	x	x
CCN(CC)c1ccc(NC(=O)CNCc2ccccc2Cl)c(C)c1	n	n	n	n	n	n	x	x	x
COc1ccc(-c2nc3ccccc3c(=O)n2CC(C)C)cc1	n	n	n	n	n	n	x	x	x
Cc1cccc(C)c1OCC(=O)Nc1ncn[nH]1	n	n	n	n	n	n	x	x	x
CC(C)C(OC(=O)c1cccs1)C(=O)NCc1ccccc1 (stereo not drawn)	n	n	n	n	n	n	x	x	x
Cc1cc(N2CCN(C)CC2)nc2ccc(NC(=O)c3ccc(Br)o3)cc12	n	n	n	n	n	n	x	x	x
CC(c1ccccc1)C1CC(=O)N(Cc2ccco2)C1=O (stereo not drawn)	n	n	n	n	n	n	x	x	x
Cc1ccc(-n2[nH]c(C)c(C=Nc3ccc(S(=O)(=O)Nc4nccs4)cc3)c2=O)cc1C	n	n	n	n	n	n	x	n	n
CCCCNC(=O)Oc1c(Br)cc2sc(=O)oc2c1Br	n	x	x	n	n	n	x	x	x
O=C(C(=O)N1CCCCC1)c1cn(CC(=O)N2CCCCCC2)c2ccccc12	n	n	n	n	n	n	x	x	x
Cc1ccc(/C=C/C(=O)NCCc2cccc(Cl)c2)o1	n	6.9	n	n	n	n	24%	n	n
Cc1ccc(NS(=O)(=O)c2ccc(NC(=O)CN(c3cc([N+](=O)[O-])ccc3C)S(C)(=O)=O)cc2)c(C)c1	n	8.64	n	n	n	n	23.0%	n	n
Nc1ccc(CCNc2ncnc3c2ncn3[C@@H]2O[C@H](CO)[C@@H](O)[C@H]2O)cc1	n	n	n	x	n	n	x	n	n
CCOc1ccc(C(=O)NC2CC(=O)N(c3ccc4c(c3)OCCO4)C2)cc1 (stereo not drawn)	n	n	n	x	n	n	x	x	x
Cc1cccc(N=c2oc3cc(O)ccc3cc2C(N)=O)c1	n	4.7	n	n	n	n	6.0%	n	30%
COc1ccc(CSCCNC(=S)Nc2ccccc2)cc1Cl	n	n	n	n	n	n	x	x	x
Nc1nn2cc(-c3ccc(Br)cc3)nc2c2ccccc12	n	6.95	n	n	n	n	10.0%	n	n
O=C1N/C(=N\N=C\c2cccs2)SC1Cc1ccc(Cl)cc1 (stereo not drawn)	n	n	n	n	n	n	x	x	x
CC(C)(Oc1ccc(Cl)cc1)C(=O)N/N=C/c1cn[nH]c1-c1ccccc1	n	5	n	n	n	n	26.0%	n	n
Cc1ccc(Nc2nc(N)nc(CN3CCN(c4ccccc4)CC3)n2)cc1Cl	n	6.6	n	n	n	n	14.5%	n	n
Cc1ccc(-c2csc(NC(=O)CSc3nc(C)cc(=O)[nH]3)n2)cc1	n	13	n	n	n	n	12%	n	n
CC1=NN(c2cccc(C(=O)O)c2)C(=O)/C1=C\C=C/c1ccccc1	x	34.3	n	n	x	x	80.0%	59.0%	n
Cn1c(CCNC(=O)c2ccco2)nc2cc(NC(=O)c3ccco3)ccc21	n	n	n	n	n	n	n	n	n
CSCc1ccc(C(=O)NC(C)c2cnn(-c3ccccn3)c2C)o1 (stereo not drawn)	n	n	n	n	n	n	x	x	x
SMILES	MrgX1 allo act	RGS4 block	RGS4 pot	PHOSPHO1 block	MrgX1 ag	MrgX1 antagonist	RGS4 inh valid	M3R Ca ctr	M3R basal Ca ctr
Cc1cc(C)c2sc(NNC(=O)c3ccc(S(=O)(=O)N4CCc5ccccc5C4)cc3)nc2c1	n	n	n	n	n	n	x	n	n
O=C(NNC(=O)c1ccccc1O)c1cccc(Br)c1	n	n	n	n	n	n	x	x	x
CCOC(=O)Nc1ccc(=O)n(Cc2c(Cl)cccc2Cl)c1	n	7.66	n	n	n	n	35.5%	28.5%	n
O=C(CSc1nnc(-c2ccc(F)cc2)o1)c1ccc2c(c1)OCCO2	n	n	n	n	n	n	x	x	x
Cc1c(C(=O)Nc2cccc([N+](=O)[O-])c2)cnn1-c1ccccc1	n	n	n	n	n	n	x	x	x
CCCOc1ccc2c(c1)C(=NN=C(N)N)c1cc(OCCC)ccc1-2	n	4.7	n	x	n	n	8.0%	n	n
Fc1ccc(-c2[nH]ncc2CN2CCN(c3ccc(F)cc3)CC2)cc1	n	6.9	n	n	n	n	22%	50%	n
CCSc1n[nH]c2nc3c(c(=O)n12)C1(CCCCC1)Cc1ccccc1-3	n	n	n	n	n	n	x	n	n
O=C(O)c1cccc(N2C(=O)c3ccc(Oc4ccc(Cl)cc4)cc3C2=O)c1	n	n	n	n	n	n	x	x	x
Cc1cc(=O)oc2cc(OCC(=O)N3CCC(C(N)=O)CC3)ccc12	n	n	n	n	n	n	x	x	x
O=C(CN(C(=O)CNS(=O)(=O)c1ccc(F)cc1)c1ccc(F)cc1)NCc1ccco1	n	n	n	n	n	n	n	n	n
